Tests used:
Mus musculus = assay: Toxicity in overnight fast KKAy mouse assessed as reduction of daily food intake at 30 to 75 mg/kg, sc bid for 2 days; type: organism-based; design: dose 30-75 mg/kg, route subcutaneous; settings: in vivo, 48 h
How it was run: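 Hyperglycemic KKAy mice given 30 or 75 mg/kg s.c. twice daily as a suspension in sesame oil; controls received oil (150 µl). Daily food intake recorded over the 2-day treatment; n=10 per group, mean ± SEM.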

Cytochrome P450 1A2 = target: T1, Cytochrome P450 1A2 (Homo sapiens, UniProt P05177); assay: Inhibition of CYP1A2 (unknown origin) by luminescent based assay; type: ADME
T1 sequence (P05177 whole entry): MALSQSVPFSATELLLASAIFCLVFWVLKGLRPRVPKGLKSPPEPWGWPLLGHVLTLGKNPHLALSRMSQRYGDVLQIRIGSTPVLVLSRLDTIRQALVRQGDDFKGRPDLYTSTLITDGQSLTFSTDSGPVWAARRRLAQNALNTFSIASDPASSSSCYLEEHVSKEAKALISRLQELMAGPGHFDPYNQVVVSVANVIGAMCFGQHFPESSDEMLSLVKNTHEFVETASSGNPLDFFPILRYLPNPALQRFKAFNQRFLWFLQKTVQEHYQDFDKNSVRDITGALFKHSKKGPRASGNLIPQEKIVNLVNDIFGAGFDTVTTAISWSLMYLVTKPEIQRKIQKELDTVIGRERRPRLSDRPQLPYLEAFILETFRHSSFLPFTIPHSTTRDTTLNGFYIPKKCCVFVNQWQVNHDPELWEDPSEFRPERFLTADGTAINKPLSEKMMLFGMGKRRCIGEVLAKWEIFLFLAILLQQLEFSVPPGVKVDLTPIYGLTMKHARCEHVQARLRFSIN

L6 = assay: Activation of AMPKalpha in rat L6 cells assessed as phosphorylation at Thr172 at 10 uM after 4 hrs by Western blot analysis relative to control; type: cell-based
How it was run: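 L6 myotubes treated 4 h with increasing compound concentrations (5 to 150 μM) or DMSO. Whole-cell lysates immunoblotted for pThr172-AMPKα, AMPKα and α-tubulin; phosphorylation expressed relative to DMSO-treated control.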

With `CCOc1ccc2nc(SCc3nc4ccccc4s3)sc2c1` the Activity (Mus musculus) was “Non-toxic”, the “inhibition (INH)” value (Cytochrome P450 1A2) was “Not Active” and the fold change (FC) (L6) was 4.7.

Source: ChEMBL document CHEMBL2396611, “Synthesis and mechanism of hypoglycemic activity of benzothiazole derivatives” (J Med Chem, 2013)
